The record followed here is ChEMBL document CHEMBL4396876, “Antisulfatase, Osteogenic, and Anticancer Activities of Steroid Sulfatase Inhibitor EO-33 in Mice” (J Med Chem, 2019).

The nature of data set [1]: Drug level in Balb/c mouse treated with 2-{[4-({(Furan-2-ylmethyl)[(5-methylthiophen-2-yl)-methyl]amino}methyl)phenyl]carbonyl}-1,2,3,4-tetrahydroisoquinolin-7-yl Sulfamate assessed as metabolite formation at 30 mg/kg, sc administered as single dose using MC/EtOH formulation by LC-MS/MS analysis. It counts as ADME, organism-based. The conditions noted are these: in vivo. Summed up: (§1)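 Phenol metabolite EO-29 measured by LC-MS/MS in plasma of female Balb/c mice fasted 8 h, then given a single 30 mg/kg dose of the sulfamate in MC:EtOH (92:8), 0.1 mL, SC or by gavage. Sampled at 1, 3, 7, 12 and 24 h by cardiac puncture (2–3 mice/group).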

Data set [2] in a line: Drug level in Balb/c mouse treated with 2-{[4-({(Furan-2-ylmethyl)[(5-methylthiophen-2-yl)-methyl]amino}methyl)phenyl]carbonyl}-1,2,3,4-tetrahydroisoquinolin-7-yl Sulfamate assessed as metabolite formation at 30 mg/kg, po administered via gavage as single dose using MC/EtOH formulation by LC-MS/MS analysis. It counts as ADME, organism-based. As to conditions: in vivo. In outline: as §1

Data set [3] relates to Mus musculus. Kind of data set: Osteogenic activity in ovariectomized-induced C57BL/6 mouse model of osteoporosis assessed as recovery of tibia calcium content at 1 mg/kg, sc administered 6 days per week for 70 days by Triple Quad ICP-MS analysis relative to control. It counts as functional. Summed up: (§2)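 Female C57BL/6 mice (63–70 days) ovariectomized under isoflurane; sham controls kept. 8/group, dosed SC in 0.1 mL MC:EtOH (92:8) for 70 days. Tibias excised and weighed (mg/g body weight). Calcium measured by ICP-MS after calcination at 600 °C for 6 h and HNO3 microwave digestion; expressed as mg/g tibia.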

Data set [4] has as its system Mus musculus. Kind of data set: Osteogenic activity in ovariectomized-induced C57BL/6 mouse model of osteoporosis assessed as recovery of tibia weight at 1 mg/kg, sc administered 6 days per week for 70 days relative to control. It counts as functional. In outline: as §2
For data set [5], the system named is Mus musculus. Kind of data set: Estrogenic activity in ovariectomized-induced C57BL/6 mouse model of osteoporosis assessed as stimulation of uterus weight at 1 mg/kg, sc administered 6 days per week for 70 days measured post last dose by necropsy analysis. The class given is ADME, organism-based. As to conditions: in vivo.
Data set [6] can be described thus: Hepatotoxicity in ovariectomized-induced C57BL/6 mouse model of osteoporosis assessed as effect on liver weight at 1 mg/kg, sc administered 6 days per week for 70 days measured post last dose by necropsy analysis. The class given is toxicity, organism-based. The conditions noted are these: in vivo.
Data set [7] is described as follows: Toxicity in ovariectomized-induced C57BL/6 mouse model of osteoporosis assessed as effect on body weight at 1 mg/kg, sc administered 6 days per week for 70 days measured post last dose. It counts as organism-based. The conditions noted are these: in vivo. In outline: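 Female C57BL/6 mice, 63-70 days old, ovariectomized under isoflurane (sham-operated controls), randomized by weight into groups of 8. Treated SC in 0.1 mL MC:EtOH (92:8) over 70 days; sham and OVX controls received vehicle alone. Mice weighed at the end of the protocol before necropsy.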

Data set [8] has as its system Mus musculus. Kind of data set: Osteogenic activity in ovariectomized-induced C57BL/6 mouse model of osteoporosis assessed as recovery of tibia calcium content at 5 ug/kg, sc treated for 70 days by Triple Quad ICP-MS analysis relative to control. The class given is functional. Summed up: as §2
In data set [9] the test system is Mus musculus. Kind of data set: Osteogenic activity in ovariectomized-induced C57BL/6 mouse model of osteoporosis assessed as recovery of tibia weight at 5 ug/kg, sc treated for 70 days relative to control. The class given is functional. Summed up:
as §2

Data set [10] relates to Mus musculus. Kind of data set: Ex vivo inhibition of STS in ovariectomized Balb/c mouse liver homogenates assessed as reduction in transformation of [3H]-E1S into [3H]-E1 at 5 mg/kg, sc administered once daily starting from day 2 to day 10 using MC/EtOH formulation and E1S addition on day 5 to 10 measured on day 11 by liquid scintillation counting method relative to control. It counts as functional. In outline:
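Livers collected on day 11 from the OVX Balb/c uterotrophic protocol and homogenized in cold pH 7.4 phosphate buffer with protease inhibitors. 2000 g supernatant, 100 or 500 µg protein, incubated with [3H]-E1S/E1S (final 1 µM) in PBS for 2 h at 37 °C. Xylene extraction, then scintillation counting of both phases. Result given as % E1 formed. Triplicate.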

Data set [11] concerns Mus musculus. Kind of data set: In vivo inhibition of STS in ovariectomized Balb/c mouse assessed as reduction in E1S-stimulated uterus weight at 5 mg/kg, sc administered once daily starting from day 2 to day 10 using MC/EtOH formulation and E1S addition on day 5 to 10 measured on day 11 relative to control. The class given is functional. Summed up: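 Female Balb/c mice (15–20 g) ovariectomized under isoflurane, 5/group. Inhibitor given SC in 0.1 mL MC:EtOH (92:8) on days 2–10. E1S (2 µg/mouse, BID) or E1 (0.06 µg/mouse, ID) given SC on days 5–10. Vehicle controls included. Uterus dissected and weighed on day 11. Means ± SEM.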

With `Cc1ccc(CN(Cc2ccc(C(=O)N3CCc4ccc(O)cc4C3)cc2)Cc2ccco2)s1`, the Drug metabolism entry in data set [1] and in [2] was “Metabolite_Detected” in each case.
As for `O=C(c1ccc(OCCN2CCCCC2)cc1)c1c(-c2ccc(O)cc2)sc2cc(O)ccc12` [RALOXIFENE], the Activity with Mus musculus [3] was 100%; with Mus musculus [4], 100%; with Mus musculus [5], “Toxic”; in [6], “Non-Toxic”; in data set [7], “Non-Toxic”.
For `C[C@]12CC[C@@H]3c4ccc(O)cc4CC[C@H]3[C@@H]1CC[C@@H]2O` [ESTRADIOL], the Activity in the data set with Mus musculus [8] and with Mus musculus [9] was 100% throughout.
Turning to `COc1cc2c(cc1OS(N)(=O)=O)CC[C@@H]1[C@@H]2CC[C@@]2(C)[C@H]1CC[C@@]2(O)Cc1ccccc1`, the values for the inhibition in vivo at 5 mg/kg in the data set with Mus musculus [10] and with Mus musculus [11] were 100% and 71%, respectively.

The term inhibition in vivo denotes the relative decrease from the control value, in per cent.
